Results as given in paper PMC4084507 (Chembiochem : a European journal of chemical biology, 2014).
Read-outs that look alike come from different tables or passages of the source.

Key:
[1] = biological target: AtsB (Mycobacterium tuberculosis, UniProt O65931); settings: 10 µM probe, 7-8 min; native gel-resolved lysate
[2] = test system: Helix pomatia sulfatase; assay: fluorogenic hydrolysis assay; assay type: biochemical; settings: read-out: Helix pomatia ^[b]; potassium acetate buffer pH 5.0, 37 °C
How it was run: (§1)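 Commercial Helix pomatia sulfatase was incubated with the fluorogenic sulfate substrate in potassium acetate buffer (pH 5.0) at 37 °C. Formation of the released fluorophore was monitored over time. Substrate-only reactions without enzyme served as the background control. KM and Vmax (pmoles/sec) were derived from the kinetics, and Vmax/KM was calculated from them.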

[3] = test system: Helix pomatia sulfatase; assay: fluorogenic hydrolysis assay; assay type: biochemical; settings: read-out: Helix pomatia ^[b]; potassium acetate buffer pH 5.0, 37 °C; remark: listed apart in the source
How it was run: as §1

Compound | in-gel fluorescence after native gel of lysate [1] | Km [2] [µM] | Km [3] [µM]
CC1(C)C2=C(Cl)C(=O)C(Cl)=CC2=Nc2ccc(OS(=O)(=O)O)cc21 [DDAO-sulfate] | AtsB can hydrolyze both RS and DDAO-sulfate, but not MFS | – | –
COc1ccc2c(c1)Oc1cc(OS(=O)(=O)O)ccc1C21OC(=O)c2ccccc21 (stereo not shown) [MFS] | – | 24.8 ± 2.2 | –
O=c1ccc2nc3ccc(OS(=O)(=O)O)cc3oc-2c1 [RS] | AtsB can hydrolyze both RS and DDAO-sulfate, but not MFS | – | 17.5 ± 0.9
